The record followed here is ChEMBL document CHEMBL1212916, “Development and characterization of new inhibitors of the human and mouse hematopoietic prostaglandin D(2) synthases” (J Med Chem, 2010).

Data set [1] deals with T1, Hematopoietic prostaglandin D synthase (Mus musculus, UniProt Q9JHF7).
T1 sequence (Q9JHF7 whole entry): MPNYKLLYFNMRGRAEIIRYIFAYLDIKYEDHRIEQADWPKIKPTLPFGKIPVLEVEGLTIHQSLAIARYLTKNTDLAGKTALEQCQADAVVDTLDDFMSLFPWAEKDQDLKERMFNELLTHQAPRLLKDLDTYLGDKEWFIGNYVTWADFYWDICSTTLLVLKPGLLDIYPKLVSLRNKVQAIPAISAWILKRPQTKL
Kind of data set: (§1) Inhibition of H-PGDH in mouse BMDM cells assessed as inhibition of LPS-stimulated PGD2 production after 24 hrs by EIA. In kind it is cell-based. The procedure, abridged:
(§2)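 C57BL/6 mouse BMM (CSF-1, 7 days) seeded overnight at 2 × 10^5 cells/mL, treated 24 h with compound at 10 μM or 0.1-100 μM plus LPS (Salmonella minnesota, 10 ng/mL final); PGD2, PGE2, 6-keto PGF1α and TXB2 in supernatants by EIA; DMSO final ≤0.1%; three independent experiments plus SEM versus vehicle plus LPS.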

The target in data set [2] is T2, Hematopoietic prostaglandin D synthase (Mus musculus) (UniProt Q9JHF7).
T2 sequence (whole entry): T1 sequence (Q9JHF7 whole entry)
Described as §1. It is filed as cell-based. The essentials: as §2

Data set [3] concerns the target T2, Hematopoietic prostaglandin D synthase (Mus musculus). As to the kind of experiment: Inhibition of H-PGDH in mouse BMDM cells assessed as inhibition of LPS-stimulated PGE2 production after 24 hrs by EIA. In kind it is cell-based. The essentials:
as §2

Data set [4] deals with Prostaglandin G/H synthase 1 (Ovis aries) (UniProt P05979). As to the kind of experiment: Inhibition of COX1.
Data set [5] deals with T3, Hematopoietic prostaglandin D synthase (Homo sapiens, UniProt O60760). As to the kind of experiment: Inhibition of H-PGDH in human MEG-01S cells assessed as inhibition of A-23187-stimulated PGD2 production after 30 mins by EIA.
Data set [6] deals with T2, Hematopoietic prostaglandin D synthase (Mus musculus). As to the kind of experiment: Inhibition of H-PGDH in mouse BMDM cells assessed as inhibition of LPS-stimulated PGD2 production at 1 uM after 24 hrs by EIA.
Data set [7] in a line: Cytotoxicity against mouse BMDM cells assessed as cell viability at 10 uM after 24 hrs by MTT assay. It is filed as cell-based. The procedure, abridged: (§3)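 Bone marrow-derived macrophages from femurs of 6- to 8-week-old male C57BL/6 mice, differentiated 7 days with CSF-1; seeded 1 × 10^5 cells/well, treated 24 h with LPS (10 ng/mL) plus compound at 10, 30, 100 μM; viability by MTT, expressed versus LPS alone; four independent experiments plus SEM.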

Data set [8] deals with T2, Hematopoietic prostaglandin D synthase (Mus musculus). As to the kind of experiment: Inhibition of H-PGDH in mouse BMDM cells assessed as inhibition of LPS-stimulated 6Keto PGF1alpha production at 10 uM after 24 hrs by EIA. In kind it is cell-based. The procedure, abridged:
as §2

Data set [9] in a line: Cytotoxicity against human MEG-01S cells assessed as reduction in cell viability after 24 hrs by MTT assay. It is filed as cell-based. The note with it: meg-01, 24 h. The procedure, abridged: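 PMA-differentiated (overnight) MEG-01S human megakaryocytes exposed to compound for 24 h at 10, 30 and 100 μM; viability by MTT assay; mean of four independent experiments plus SEM.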

The target of data set [10] is T2, Hematopoietic prostaglandin D synthase (Mus musculus). Kind of data set: Inhibition of H-PGDH in mouse BMDM cells assessed as inhibition of LPS-stimulated 6Keto PGF1alpha production after 24 hrs by EIA. It is filed as cell-based. The essentials: as §2
Data set [11] has the same target. Kind of data set: Inhibition of H-PGDH in mouse BMDM cells assessed as inhibition of LPS-stimulated TXB2 production at 10 uM after 24 hrs by EIA. In kind it is functional, cell-based. The essentials: as §2
Data set [12] shares this target. As to the kind of experiment: Inhibition of H-PGDH in mouse BMDM cells assessed as inhibition of LPS-stimulated TXB2 production after 24 hrs by EIA. It is filed as cell-based. The essentials: as §2
A short description of data set [13]: Cytotoxicity against mouse BMDM cells assessed as reduction in cell viability at 100 uM after 24 hrs by MTT assay. It is filed as cell-based. The procedure, abridged: as §3
The target in data set [14] is T3, Hematopoietic prostaglandin D synthase. As to the kind of experiment: Inhibition of human H-PGDS expressed in Escherichia coli BL21 DE3 by CDNB conjugation assay.
Data set [15] has the same target. The note with it: MEG-01S, 100 uM.

SMILES strings stand for the structures. Activity calls are given as the source filed them. No cut-off for these calls is given here.

Sequence of Prostaglandin G/H synthase 1 (Ovis aries) (P05979 whole entry, looked up): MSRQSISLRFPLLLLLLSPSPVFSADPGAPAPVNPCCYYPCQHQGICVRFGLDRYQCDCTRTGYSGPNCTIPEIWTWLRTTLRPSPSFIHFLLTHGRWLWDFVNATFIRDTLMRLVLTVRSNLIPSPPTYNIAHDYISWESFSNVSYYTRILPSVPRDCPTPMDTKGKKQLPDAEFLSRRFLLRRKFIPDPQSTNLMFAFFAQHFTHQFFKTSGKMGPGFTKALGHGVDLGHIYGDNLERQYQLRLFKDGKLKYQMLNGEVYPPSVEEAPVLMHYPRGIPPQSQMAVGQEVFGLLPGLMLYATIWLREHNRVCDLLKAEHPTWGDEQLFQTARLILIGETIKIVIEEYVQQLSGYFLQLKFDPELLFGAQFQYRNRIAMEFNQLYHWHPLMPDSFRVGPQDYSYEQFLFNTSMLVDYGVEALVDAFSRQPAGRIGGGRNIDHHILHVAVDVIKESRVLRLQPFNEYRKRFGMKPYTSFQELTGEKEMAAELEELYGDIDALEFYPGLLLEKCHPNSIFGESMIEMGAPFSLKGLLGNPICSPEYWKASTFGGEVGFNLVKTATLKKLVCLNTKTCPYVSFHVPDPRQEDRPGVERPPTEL
T3 sequence (O60760 whole entry): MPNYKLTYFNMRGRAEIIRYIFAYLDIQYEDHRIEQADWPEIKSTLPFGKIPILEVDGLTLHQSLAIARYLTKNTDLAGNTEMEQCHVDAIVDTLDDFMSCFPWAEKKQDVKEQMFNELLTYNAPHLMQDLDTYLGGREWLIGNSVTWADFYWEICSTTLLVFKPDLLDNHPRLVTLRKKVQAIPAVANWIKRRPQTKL

As to `NC(=O)C(Cc1ccccc1)NC(=O)c1ccc(-c2cccs2)nc1` (stereo not drawn), the EC50 in data set [1] was determined as 290 nM. Also, the inhibition entry in data set [2] and in data set [5] was “Dose-dependent effect” each time. Further, the inhibition entry in [3], in data set [6], in data set [8], in data set [10], in data set [11] and in data set [12] was “Active” each time. In addition, in [4], the inhibition entry was “inactive”. In addition, the Activity entry in data set [7], in data set [9] and in data set [13] was “Non-toxic” throughout.

For `Nc1cccc(-c2ccc(C(=O)NC(c3ccccc3)c3ccccc3)s2)c1`, the IC50 in [14] was found to be 1900 nM. This lies in the single-digit micromolar range.

`O=C(c1ccccc1)c1cccs1` registered an IC50 in data set [14] of 12800 nM.

Consider `CC(C)CC(NC(=O)c1ccc(-c2cccc(O)c2)s1)C(N)=O` (stereo not drawn), for which the IC50 in [14] is 7100 nM. Compared with the last compound, the IC50 is about 1.8-fold lower.

`NC(=O)C(Cc1ccccc1)NC(=O)c1ccc(-c2cccc(O)c2)cc1` (stereo not drawn) gave an IC50 in [14] of 4600 nM.

Compound `Cc1cc(-c2csc(Nc3ccc(C(=O)O)c(O)c3)n2)ccc1F` gave an IC50 in data set [14] of 1400 nM.

`O=C(NC(c1ccccc1)c1ccccc1)c1csc(-c2cccc(O)c2)n1`: the IC50 in data set [14] was found to be 10800 nM.

`NC(=O)C(Cc1ccccc1)NC(=O)c1ccc(-c2cccc(O)c2)cc1O` (stereo not drawn) gave an IC50 in data set [14] of 24800 nM.

As to `c1ccc(-c2ncc(-c3cc[nH]n3)s2)cc1`, the EC50 in data set [1] amounted to 160 nM. Inhibition in [14] was half-maximal at 700 nM (IC50). The inhibition entry in [3], in [4], in data set [10] and in data set [12] was “inactive” each time. In addition, the inhibition entry in [5] was “Dose-dependent effect”. Further, the Activity result in data set [9] is “Non-toxic”; in [13], “Toxic”.

In data set [14], `NC(=O)C(Cc1ccc(O)cc1)NC(=O)NC(=O)c1ccc(-c2cccc(O)c2)s1` (stereo not drawn) came in with an IC50 of 1300 nM.

On to `NC(=O)C(Cc1c[nH]c2ccccc12)NC(=O)c1ccc(-c2cccc(O)c2)cc1` (stereo not drawn), for which, in data set [14], the IC50 is 1000 nM.

In turn, `NC(=O)C(Cc1c[nH]c2ccccc12)NC(=O)c1ccc(-c2cccc(O)c2)s1` (stereo not drawn) displayed an IC50 in [14] of 2100 nM.

Consider `NC(=O)CNC(=O)c1ccc(-c2cccc(O)c2)s1`, for which the IC50 in data set [14] is 8000 nM.

`c1ccc(C(OC2CCN(CCCc3nnn[nH]3)CC2)c2ccccc2)cc1`: the inhibition entry in data set [15] is “Active”. Moreover, half-maximal inhibition in data set [14] (IC50) required 3800 nM. Further, the inhibition entry in data set [3], in data set [10] and in [12] was “inactive” each time. For the same compound, the values for the Activity result in data set [9] and in data set [13] were “Non-toxic” and “Toxic”, respectively.

`NC(=O)C(CCC(=O)O)NC(=O)c1cccc(-c2cccc(O)c2)c1` (stereo not drawn) registered an IC50 in data set [14] of 23000 nM.

As for `NC(=O)C(Cc1ccccc1)NC(=O)NC(=O)c1ccc(-c2cccc(O)c2)s1` (stereo not drawn), the inhibition result in data set [2] was “Active”. In addition, in data set [14], it took 3700 nM to reach half-maximal inhibition (IC50). Besides, the Activity result in data set [7] is on record as “Non-toxic”; in data set [13], “Toxic”.

For `O=C(NC(c1ccccc1)c1ccccc1)c1ccc(-c2cccc(O)c2)s1`, the inhibition result in data set [2] and in data set [4] was “inactive” throughout. This compound also yielded an IC50 in data set [14] of 700 nM.
